This note sets out measurements from ChEMBL document CHEMBL5579857, “Fragment-Based Discovery of Novel MUS81 Inhibitors” (ACS Med Chem Lett, 2024).

A short description of series [1]: Binding affinity to human Avi-tagged MUS81 (246 to 551 residues)/2x8His-tagged EME1 (246 to 570 residues) extracted from Escherichia coli BL21 Gold (DE3) by SPR analysis. The method, boiled down: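 Fragments flagged as hits in a DSF screen were taken into SPR against MUS81-EME1 to confirm binding and obtain Kd. Kd is reported as the geometric mean with geometric standard deviation of at least three determinations.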
For orientation: SPR reads the build-up and loss of mass on a sensor chip optically.

A short description of series [2]: Inhibition of human Avi-tagged MUS81 (246 to 551 residues)/2x8His-tagged EME1 (246 to 570 residues) extracted from Escherichia coli BL21 Gold (DE3) using branched DNA as substrate preincubated for 15 mins followed by substrate addition and measured after 90 mins by FRET assay. The method, boiled down: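 IC50 is reported as the geometric mean ± SEM of at least three independent determinations.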

The nature of series [3]: Metabolic stability in rat hepatocytes assessed as intrinsic clearance measured per million cells. As to conditions: read-out: CLH. It counts as ADME, cell-based, Hepatocyte.
Series [4] is described as follows: Metabolic stability in human liver microsomes assessed as intrinsic clearance. It counts as ADME, Microsome. Background: Microsomes from liver hold many membrane-bound enzymes, among them those of drug oxidation.
In series [5] the target is Voltage-gated inwardly rectifying potassium channel KCNH2 (Homo sapiens, UniProt Q12809). As to the kind of experiment: Inhibition of hERG. It counts as toxicity.
Sequence of Voltage-gated inwardly rectifying potassium channel KCNH2 (Q12809 whole entry): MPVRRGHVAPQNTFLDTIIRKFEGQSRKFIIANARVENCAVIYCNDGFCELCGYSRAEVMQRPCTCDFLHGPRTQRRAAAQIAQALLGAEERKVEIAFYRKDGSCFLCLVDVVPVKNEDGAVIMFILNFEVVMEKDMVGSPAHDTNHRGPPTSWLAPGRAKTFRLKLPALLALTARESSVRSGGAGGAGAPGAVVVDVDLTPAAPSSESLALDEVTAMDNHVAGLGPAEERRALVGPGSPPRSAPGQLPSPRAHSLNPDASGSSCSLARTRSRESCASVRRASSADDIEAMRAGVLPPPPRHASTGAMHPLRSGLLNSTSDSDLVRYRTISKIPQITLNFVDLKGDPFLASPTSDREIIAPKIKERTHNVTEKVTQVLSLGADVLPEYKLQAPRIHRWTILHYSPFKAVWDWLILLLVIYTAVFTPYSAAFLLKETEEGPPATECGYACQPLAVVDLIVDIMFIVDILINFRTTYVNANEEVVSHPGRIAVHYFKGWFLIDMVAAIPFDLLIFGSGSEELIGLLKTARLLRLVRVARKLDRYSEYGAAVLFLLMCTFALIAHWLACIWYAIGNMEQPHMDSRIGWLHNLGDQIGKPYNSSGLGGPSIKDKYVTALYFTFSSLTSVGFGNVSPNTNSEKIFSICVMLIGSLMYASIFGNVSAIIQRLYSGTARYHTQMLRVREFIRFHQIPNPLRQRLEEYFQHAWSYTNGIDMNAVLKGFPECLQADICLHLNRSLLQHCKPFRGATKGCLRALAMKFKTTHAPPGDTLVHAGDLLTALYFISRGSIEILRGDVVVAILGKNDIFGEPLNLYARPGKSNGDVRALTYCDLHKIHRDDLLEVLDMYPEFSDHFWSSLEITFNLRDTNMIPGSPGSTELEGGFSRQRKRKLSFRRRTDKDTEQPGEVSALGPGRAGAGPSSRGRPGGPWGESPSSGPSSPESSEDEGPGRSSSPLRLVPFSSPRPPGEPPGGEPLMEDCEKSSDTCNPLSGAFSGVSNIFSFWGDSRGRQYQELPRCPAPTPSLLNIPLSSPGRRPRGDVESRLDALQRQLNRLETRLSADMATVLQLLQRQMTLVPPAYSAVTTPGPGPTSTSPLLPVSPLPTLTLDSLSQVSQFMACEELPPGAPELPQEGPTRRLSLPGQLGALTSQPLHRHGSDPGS
A short description of series [6]: Efflux ratio of apparent permeability in human Caco-2 cells. It counts as ADME, cell-based.
Series [7] has as its target GABA-A receptor; anion channel. As to the kind of experiment: Inhibition of GABA (unknown origin). It is filed as toxicity, Homo sapiens.
Series [8] deals with CaV-L (Voltage-gated L-type calcium channel) (Homo sapiens, UniProt O60840+Q01668+Q13698+Q13936). Nature of the series: Inhibition of CaV-L (unknown origin). It is filed as toxicity.
Series [9] can be described thus: Lipophilicity, logD of the compound in octanol/water at pH 7.4 by shake flask method. It counts as physicochemical.
A further series relates to PDE. As to the kind of experiment: Inhibition of PDE (unknown origin). It is filed as toxicity, Homo sapiens.
Series [10] can be described thus: Kinetic aqueous solubility of the compound at pH 7.4. It is filed as physicochemical. As to conditions: buffer.
Series [11] deals with T1, Prostaglandin G/H synthase 2 (Homo sapiens, UniProt P35354).
T1 sequence (P35354 whole entry): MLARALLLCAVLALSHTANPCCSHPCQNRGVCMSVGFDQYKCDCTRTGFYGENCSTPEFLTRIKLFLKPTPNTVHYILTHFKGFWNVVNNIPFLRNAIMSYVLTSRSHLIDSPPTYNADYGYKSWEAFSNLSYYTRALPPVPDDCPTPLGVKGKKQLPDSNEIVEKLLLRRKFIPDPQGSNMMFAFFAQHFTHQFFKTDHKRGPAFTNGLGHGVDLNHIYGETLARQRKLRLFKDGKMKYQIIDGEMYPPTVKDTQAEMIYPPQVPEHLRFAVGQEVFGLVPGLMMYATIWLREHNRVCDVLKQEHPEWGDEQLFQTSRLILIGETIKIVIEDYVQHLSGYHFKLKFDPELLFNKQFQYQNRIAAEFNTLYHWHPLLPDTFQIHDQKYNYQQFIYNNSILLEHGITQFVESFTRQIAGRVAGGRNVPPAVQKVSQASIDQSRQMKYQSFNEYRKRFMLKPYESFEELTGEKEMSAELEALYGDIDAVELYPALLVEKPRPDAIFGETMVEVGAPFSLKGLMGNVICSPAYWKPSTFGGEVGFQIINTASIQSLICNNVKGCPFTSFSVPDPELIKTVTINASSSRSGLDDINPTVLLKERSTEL
Nature of the series: Inhibition of COX2 (unknown origin). It counts as toxicity.

The target of series [12] is Glutamate [NMDA] receptor. Nature of the series: Inhibition of NMDA (unknown origin). It counts as toxicity, Homo sapiens.
The target in the next series is Insulin receptor (Homo sapiens, UniProt P06213). Nature of the series: Inhibition of INSR (unknown origin). It counts as toxicity.
Sequence of Insulin receptor (P06213 28-758 limits assumed): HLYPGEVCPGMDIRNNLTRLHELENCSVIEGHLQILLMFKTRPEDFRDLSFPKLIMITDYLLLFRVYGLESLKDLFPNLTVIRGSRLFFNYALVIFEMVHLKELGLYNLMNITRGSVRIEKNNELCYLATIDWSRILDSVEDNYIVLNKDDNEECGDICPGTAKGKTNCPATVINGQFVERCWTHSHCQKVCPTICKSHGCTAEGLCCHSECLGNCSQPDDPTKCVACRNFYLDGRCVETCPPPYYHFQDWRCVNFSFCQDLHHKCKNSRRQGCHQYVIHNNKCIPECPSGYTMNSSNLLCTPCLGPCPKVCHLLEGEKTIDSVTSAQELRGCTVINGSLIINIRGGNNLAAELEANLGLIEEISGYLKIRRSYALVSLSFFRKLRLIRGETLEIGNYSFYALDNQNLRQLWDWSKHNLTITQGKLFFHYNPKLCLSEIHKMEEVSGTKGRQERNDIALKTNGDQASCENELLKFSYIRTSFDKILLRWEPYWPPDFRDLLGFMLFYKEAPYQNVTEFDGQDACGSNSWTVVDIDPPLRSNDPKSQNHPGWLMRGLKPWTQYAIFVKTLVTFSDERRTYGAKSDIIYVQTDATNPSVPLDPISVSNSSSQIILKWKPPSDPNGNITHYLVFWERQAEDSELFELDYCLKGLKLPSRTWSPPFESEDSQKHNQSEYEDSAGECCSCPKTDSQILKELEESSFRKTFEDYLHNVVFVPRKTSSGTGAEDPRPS
Sequence of Insulin receptor (P06213 763-1382 limits assumed): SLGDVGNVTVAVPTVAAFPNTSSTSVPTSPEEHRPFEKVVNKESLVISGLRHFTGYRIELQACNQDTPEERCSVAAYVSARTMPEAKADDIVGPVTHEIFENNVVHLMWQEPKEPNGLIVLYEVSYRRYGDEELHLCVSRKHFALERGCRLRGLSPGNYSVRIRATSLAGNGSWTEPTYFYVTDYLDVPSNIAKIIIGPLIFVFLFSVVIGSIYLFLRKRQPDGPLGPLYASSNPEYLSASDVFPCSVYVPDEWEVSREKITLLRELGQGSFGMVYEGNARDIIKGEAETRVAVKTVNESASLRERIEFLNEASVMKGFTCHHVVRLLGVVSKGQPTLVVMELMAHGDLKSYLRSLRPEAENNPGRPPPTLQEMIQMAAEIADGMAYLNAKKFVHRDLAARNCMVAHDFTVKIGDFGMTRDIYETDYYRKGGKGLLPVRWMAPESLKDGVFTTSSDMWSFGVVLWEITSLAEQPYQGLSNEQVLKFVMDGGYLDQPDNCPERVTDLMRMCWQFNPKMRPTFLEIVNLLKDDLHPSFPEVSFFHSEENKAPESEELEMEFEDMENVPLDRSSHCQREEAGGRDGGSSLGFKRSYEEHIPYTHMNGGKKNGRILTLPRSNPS

A word on the Kd: it is the constant that tells how readily two partners part at equilibrium. Broadly, the IC50 is the concentration that inhibits the measured activity by half. Broadly, the logD is the decadic logarithm of the distribution of all forms, ionised or not, between an organic phase and buffer at a given pH.

`O=C(O)c1nc(-c2ccc(Cl)cc2)nc(O)c1O` yielded an equilibrium dissociation constant (Kd) in series [1] of 1100 nM. The molecule also gave an IC50 in series [2] of 2100 nM.

On to `O=C(O)c1nc(C2CCCCC2)nc(O)c1O`, for which the Kd in [1] stood at 2200 nM. In addition, in [2], the IC50 was 2800 nM.

In series [1], `COC(=O)c1nc(-c2ccccc2)[nH]c(=O)c1O` showed a Kd of 56000 nM. Further, the IC50 in series [2] is greater than 100000 nM.

Take `Cc1nc(C(=O)O)c(O)c(=O)[nH]1`: the Kd in [1] came out at 44000 nM. For the same molecule, the IC50 in [2] was greater than 100000 nM.

In series [1], `O=C(O)c1nc(-c2cccc(Cl)c2)nc(O)c1O` showed an equilibrium dissociation constant (Kd) of 4800 nM. This molecule also displayed an IC50 in series [2] of 5600 nM.

In the case of `O=C(O)c1nc(-c2ccc(Br)cc2)nc(O)c1O`, the Kd in [1] came out at 1000 nM. It took 2000 nM to reach half-maximal inhibition in series [2] (IC50).

`O=C(O)c1nc(-c2ccccc2)nc(O)c1O`: binding in series [1] was characterised by a dissociation constant (Kd) of 2300 nM. In [2], this molecule came in with an IC50 of 3900 nM.

In the case of `O=C(O)c1nc(-c2ccc(-c3ccccc3)cc2)[nH]c(=O)c1O`, in [1], binding was characterised by a dissociation constant (Kd) of 720 nM. Also, inhibition in [2] was half-maximal at 2400 nM (IC50).

The molecule `CNC(=O)c1nc(-c2ccccc2)[nH]c(=O)c1O` came in with a dissociation constant Kd in series [1] of 74000 nM. Moreover, in series [2], the IC50 is greater than 100000 nM.

With `N#Cc1cc(-c2ccc(C(=O)N3CCNCC3)cc2)ccc1-n1cc(O)c(=O)c(C(=O)O)c1`, the hepatocyte CLint in series [3] was 10 µL/min/1e6 cells. Also, the CLH in series [4] worked out at 7 µL/min/mg. Also, the half-inhibitory concentration (IC50) is greater than 40000 nM in series [5]; greater than 100000 nM in [7]; 270 nM in series [2]; greater than 100000 nM in [8]; greater than 100000 nM in the series with PDE; greater than 100000 nM in series [11]. Also, the IC50 (in series [12]; against Insulin receptor) was greater than 100000 nM throughout. The molecule also registered a Kd in [1] of 1100 nM. Besides, the Ratio in series [6] is 1.1. In series [9], the logD is reported as less than 0. In [10], the Kinetic_solubility was greater than 200 µM.

With `O=C(O)c1cn(-c2ccc(-c3ccc(C(=O)N4CCNCC4)cc3)cc2)cc(O)c1=O`, the hepatocyte CLint in series [3] was found to be 11 µL/min/1e6 cells. Besides, in series [4], the CLH was less than 3 µL/min/mg. For the same molecule, the IC50 in series [5] is greater than 40000 nM; in [7], greater than 100000 nM; in series [2], 320 nM; in series [8], greater than 100000 nM; in the series with PDE, greater than 100000 nM; in [11], greater than 100000 nM. The IC50 (in [12]; against Insulin receptor) was greater than 100000 nM each time. The molecule also came in with a Kd in series [1] of 670 nM. In [6], the Ratio worked out at 1.5. The same molecule registered a pH-dependent lipophilicity (logD) in series [9] of less than 0. This molecule yielded a Kinetic_solubility in series [10] greater than 200 µM.

For the molecule `O=C(O)c1nc(-c2cccc(-c3ccccc3)c2)[nH]c(=O)c1O`, the Kd in [1] was found to be 1800 nM. The molecule further registered a concentration for half-maximal inhibition (IC50) in [2] of 2000 nM.

In turn, `O=C(O)c1nc(-c2ccccc2-c2ccccc2)[nH]c(=O)c1O` returned a Kd in series [1] of 4300 nM. Moreover, in series [2], the IC50 came to 4500 nM.

Regarding `O=C(O)c1cc(-c2ccc(-c3ccccc3)cc2)[nH]c(=O)c1O`, the affinity in [1], expressed as Kd, was 1400 nM. Besides, half-maximal inhibition in [2] (IC50) was put at 4100 nM.

Regarding `O=C(O)c1cn(-c2ccc(-c3ccccc3)cc2)cc(O)c1=O`, the Kd in [1] worked out at 790 nM. The molecule also gave an IC50 in [2] of 660 nM.

In the case of `O=C(O)c1cn(-c2ccc(N3CCNCC3)cc2)cc(O)c1=O`, the affinity in series [1], expressed as Kd, was 2000 nM. In [2], this molecule had an IC50 of 470 nM.

As to `N#Cc1cc(N2CCNCC2)ccc1-n1cc(O)c(=O)c(C(=O)O)c1`, in series [1], the Kd came out at 1200 nM. The same molecule yielded an IC50 in series [2] of 470 nM.

`O=C(O)c1nc(-c2ccc(N3CCNCC3)cc2)[nH]c(=O)c1O` had a Kd in series [1] of 2100 nM. In [2], this molecule showed an IC50 of 1200 nM.

For `O=C(O)c1nc(-c2ccccc2Cl)[nH]c(=O)c1O`, the Kd in series [1] was found to be 4000 nM. For the same molecule, it took 3800 nM to reach half-maximal inhibition in series [2] (IC50).

Consider `N#CCc1ccc(-c2ccccc2-c2nc(C(=O)O)c(O)c(=O)[nH]2)cc1`, for which binding in [1] was put at a Kd of 540 nM. The molecule further had an IC50 in [2] of 2800 nM.

Regarding `O=C(O)c1nc(-c2ccc3ccccc3c2)[nH]c(=O)c1O`, in series [1], the Kd was found to be 1300 nM. This molecule also registered an IC50 in series [2] of 1500 nM.

With `O=C(O)c1[nH]c(-c2ccc(-c3ccccc3)cc2)cc(=O)c1O`, the Kd in [1] was 430 nM. The IC50 in series [2] was 1100 nM.

`NC(=O)c1nc(-c2ccccc2)[nH]c(=O)c1O` displayed a Kd in [1] greater than 100000 nM. The IC50 in series [2] was greater than 100000 nM.

`CN(C)C(=O)c1nc(-c2ccccc2)[nH]c(=O)c1O` showed a Kd in [1] greater than 100000 nM. Moreover, the IC50 in series [2] is greater than 100000 nM.
